Values after ≈ are worked out from the molar mass of the structure shown.
Columns and labels:
Assay type in all cases: functional
Staphylococcus aureus [1] = assay: Antibacterial activity against high-level methicillin-resistant Staphylococcus aureus SRM1648 harboring inactive lytH gene and active llm gene after 24 hrs by serial twofold dilution method; conditions: SRM1648, 24 h
Procedure, shortened: (§1)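 Agar dilution MIC: tryptic soy agar plates carried serial twofold dilutions of antibiotic. Overnight tryptic soy broth cultures were diluted to about 10⁶ CFU/ml, and 1 μl of each suspension was spotted onto the plates. Plates were incubated 24 h at 37°C, then MICs were scored.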

Staphylococcus aureus [2] = assay: Antibacterial activity against high-level methicillin-resistant Staphylococcus aureus SR-17164 harboring inactive lytH gene and active llm gene after 24 hrs by serial twofold dilution method; conditions: SR17164, 24 h; procedure, shortened: as §1
Staphylococcus aureus [3] = assay: Antibacterial activity against high-level methicillin-resistant Staphylococcus aureus SRM1816 harboring inactive lytH and inactive llm gene after 24 hrs by serial twofold dilution method; conditions: SRM1816, 24 h; procedure, shortened: as §1
Staphylococcus aureus [4] = assay: Antibacterial activity against high-level methicillin-resistant Staphylococcus aureus SRM551 harboring active lytH and llm gene after 24 hrs by serial twofold dilution method; conditions: SRM551, 24 h; procedure, shortened: as §1
Staphylococcus aureus [5] = assay: Antibacterial activity against high-level methicillin-resistant Staphylococcus aureus SRM1832 harboring inactive lytH and inactive llm gene after 24 hrs by serial twofold dilution method; conditions: SRM1832, 24 h; procedure, shortened: as §1
Staphylococcus aureus [6] = assay: Antibacterial activity against high-level methicillin-resistant Staphylococcus aureus SRM1825 harboring inactive lytH and inactive llm gene after 24 hrs by serial twofold dilution method; conditions: SRM1825, 24 h; procedure, shortened: as §1
Staphylococcus aureus [7] = assay: Antibacterial activity against high-level methicillin-resistant Staphylococcus aureus SRM1663 harboring inactive lytH gene and active llm gene after 24 hrs by serial twofold dilution method; conditions: SRM1663, 24 h; procedure, shortened: as §1
Staphylococcus aureus [8] = assay: Antibacterial activity against high-level methicillin-resistant Staphylococcus aureus SRM563 harboring active lytH gene and inactive llm gene after 24 hrs by serial twofold dilution method; conditions: SRM563, 24 h; procedure, shortened: as §1
Staphylococcus aureus [9] = assay: Antibacterial activity against high-level methicillin-resistant Staphylococcus aureus SR-17164 harboring intact lytH gene after 24 hrs by serial twofold dilution method; conditions: SR17164, 24 h; procedure, shortened: as §1
Staphylococcus aureus [10] = assay: Antibacterial activity against low-level methicillin-resistant Staphylococcus aureus SR-17238 after 24 hrs by serial twofold dilution method; conditions: SR17238, 24 h; procedure, shortened: as §1
Staphylococcus aureus [11] = assay: Antibacterial activity against high-level methicillin-resistant Staphylococcus aureus SRM1648 with deltarel-lytH region after 24 hrs by serial twofold dilution method; conditions: SRM1648, 24 h; procedure, shortened: as §1
Staphylococcus aureus [12] = assay: Antibacterial activity against high-level methicillin-resistant Staphylococcus aureus SR-17164 harboring lytH::IS1182 gene after 24 hrs by serial twofold dilution method; conditions: SR17164, 24 h; procedure, shortened: as §1
Staphylococcus aureus [13] = assay: Antibacterial activity against high-level methicillin-resistant Staphylococcus aureus SR-17164 with lytH gene inactivated by insertion sequence IS1182 measured after 24 hrs by serial twofold dilution method; conditions: SR17164, 24 h; procedure, shortened: as §1
Staphylococcus aureus [14] = assay: Antibacterial activity against methicillin-resistant Staphylococcus aureus SRM2150 containing pSR108 harboring deletion in rel-lytH region after 24 hrs by serial twofold dilution method; conditions: SRM2150, 24 h
Staphylococcus aureus [15] = assay: Antibacterial activity against methicillin-resistant Staphylococcus aureus SRM2148 containing pSR108 harboring deletion in rel-lytH region after 24 hrs by serial twofold dilution method; conditions: SRM2148, 24 h
Staphylococcus aureus [16] = assay: Antibacterial activity against methicillin-resistant Staphylococcus aureus SRM2149 containing pSR108 harboring deletion in rel-lytH region after 24 hrs by serial twofold dilution method; conditions: SRM2149, 24 h
Staphylococcus aureus [17] = assay: Antibacterial activity against methicillin-resistant Staphylococcus aureus SRM1665 containing pSR108 harboring deletion in rel-lytH region after 24 hrs by serial twofold dilution method; conditions: SRM1665, 24 h
Staphylococcus aureus [18] = assay: Antibacterial activity against low-level methicillin-resistant Staphylococcus aureus SR-20137 after 24 hrs by serial twofold dilution method; conditions: SR20137, 24 h; procedure, shortened: as §1
Staphylococcus aureus [19] = assay: Antibacterial activity against methicillin-resistant Staphylococcus aureus SRM2151 containing pSR108 harboring deletion in rel-lytH region after 24 hrs by serial twofold dilution method; conditions: SRM2151, 24 h
Staphylococcus aureus [20] = assay: Antibacterial activity against low-level methicillin-resistant Staphylococcus aureus SR-20202 after 24 hrs by serial twofold dilution method; conditions: SR20202, 24 h; procedure, shortened: as §1
Staphylococcus aureus [21] = assay: Antibacterial activity against methicillin-resistant Staphylococcus aureus SRM1664 containing pSR100 harboring deletion in rel-lytH region after 24 hrs by serial twofold dilution method; conditions: SRM1664, 24 h
Staphylococcus aureus [22] = assay: Antibacterial activity against low-level methicillin-resistant Staphylococcus aureus SR-20280 after 24 hrs by serial twofold dilution method; conditions: SR20280, 24 h; procedure, shortened: as §1
Staphylococcus aureus [23] = assay: Antibacterial activity against low-level methicillin-resistant Staphylococcus aureus SR-20118 after 24 hrs by serial twofold dilution method; conditions: SR20118, 24 h; procedure, shortened: as §1

Compound	MIC (Staphylococcus aureus [1])	MIC (Staphylococcus aureus [2])	MIC (Staphylococcus aureus [3])	MIC (Staphylococcus aureus [4])	MIC (Staphylococcus aureus [5])	MIC (Staphylococcus aureus [6])	MIC (Staphylococcus aureus [7])	MIC (Staphylococcus aureus [8])	MIC (Staphylococcus aureus [9])	MIC (Staphylococcus aureus [10])	MIC (Staphylococcus aureus [11])	MIC (Staphylococcus aureus [12])	MIC (Staphylococcus aureus [13])	also measured
Cc1nnc(SCC2=C(C(=O)O)N3C(=O)[C@@H](NC(=O)Cn4cnnn4)[C@H]3SC2)s1 [CEFAZOLIN]	400 µg/mL (≈ 880 µM)	400 µg/mL (≈ 880 µM)	100 µg/mL (≈ 220 µM)	200 µg/mL (≈ 440 µM)	200 µg/mL (≈ 440 µM)	200 µg/mL (≈ 440 µM)	400 µg/mL (≈ 880 µM)	12.5 µg/mL (≈ 27.5 µM)	–	–	–	–	–	–
C[C@@H](O)[C@H]1C(=O)N2C(C(=O)O)=C(SCCNC=N)C[C@H]12 [IMIPENEM ANHYDROUS]	100 µg/mL (≈ 334 µM)	100 µg/mL (≈ 334 µM)	25 µg/mL (≈ 83.5 µM)	50 µg/mL (≈ 167 µM)	50 µg/mL (≈ 167 µM)	50 µg/mL (≈ 167 µM)	100 µg/mL (≈ 334 µM)	0.39 µg/mL (≈ 1.3 µM)	50 µg/mL (≈ 167 µM)	≤ 0.1 µg/mL	50 µg/mL (≈ 167 µM)	100 µg/mL (≈ 334 µM)	100 µg/mL (≈ 334 µM)	–
COc1cccc(OC)c1C(=O)N[C@@H]1C(=O)N2[C@@H]1SC(C)(C)[C@@H]2C(=O)O [METHICILLIN]	1600 µg/mL (≈ 4210 µM)	1600 µg/mL (≈ 4210 µM)	100 µg/mL (≈ 263 µM)	800 µg/mL (≈ 2100 µM)	800 µg/mL (≈ 2100 µM)	400 µg/mL (≈ 1050 µM)	1600 µg/mL (≈ 4210 µM)	12.5 µg/mL (≈ 32.9 µM)	800 µg/mL (≈ 2100 µM)	6.3 µg/mL (≈ 16.6 µM)	1600 µg/mL (≈ 4210 µM)	1600 µg/mL (≈ 4210 µM)	1600 µg/mL (≈ 4210 µM)	MIC (Staphylococcus aureus [14]): 50 µg/mL (≈ 131 µM); MIC (Staphylococcus aureus [15]): 12.5 µg/mL (≈ 32.9 µM); MIC (Staphylococcus aureus [16]): 25 µg/mL (≈ 65.7 µM); MIC (Staphylococcus aureus [17]): 25 µg/mL (≈ 65.7 µM); MIC (Staphylococcus aureus [18]): 12.5 µg/mL (≈ 32.9 µM); MIC (Staphylococcus aureus [19]): 6.3 µg/mL (≈ 16.6 µM); MIC (Staphylococcus aureus [20]): 25 µg/mL (≈ 65.7 µM); MIC (Staphylococcus aureus [21]): 6.3 µg/mL (≈ 16.6 µM); MIC (Staphylococcus aureus [22]): 6.3 µg/mL (≈ 16.6 µM); MIC (Staphylococcus aureus [23]): 12.5 µg/mL (≈ 32.9 µM)

Reference: ChEMBL document CHEMBL1153561, “Staphylococcus aureus clinical isolate with high-level methicillin resistance with an lytH mutation caused by IS1182 insertion” (2008)
